# High-throughput results as filed in PubChem BioAssay.
# b-catenin transl – modulators of beta-catenin nuclear translocation, primary screen, imaging, HeLa cells, immunofluorescence, high-content | actives 0.3% (n = 190,000) | nuclear translocation activity, % at 5 µM | AID 1665, 2009;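 active = nuclear translocation activity above 50% at 5 µM, with a well cell count of 50 or more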;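 note: per-cell ratio of nuclear to cytoplasmic median beta-catenin stain intensity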
#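 Test system: human HeLa cell line; Doses: 5 µM primary, 0.02–20 µM confirmation; Incubation: 24 h compound exposure, 37°C; Detection: beta-catenin immunofluorescence imaging with DAPI; Read-out: beta-catenin nuclear/cytoplasmic ratio, % activation.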
# APP 5UTR inh – inhibitors of APP translation via 5'UTR reporter, primary screen, APP 5'UTR luciferase, SH-SY5Y cells | inhibition, % at 2 µM | actives 0.82% (n = 190,000) | SH-SY5Y APP 5'UTR-luciferase reporter, luminescence | AID 1285, 2008;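 active = inhibition above a set limit, derived from the sample mean plus 3 SD, cut at about 45% in these data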
# MT stabilizer – microtubule stabilizers in HeLa cells, primary screen, imaging, high-content imaging; actives 0.83% (n = 200,000); HeLa tubulin immunostaining HCS, 24 h; share of cells brighter than vehicle mean+2SD; % tubulin-high responders, % at 10 µM;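 active = plate Z-score above 3 for both tubulin-high and condensed-nucleus cell shares, with cell loss under 80%, at 10 µM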;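 note: anti alpha tubulin signal scored within the nucleus-defined area of each cell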
# Ba/F3 V617F tox – reduced viability of JAK2V617F-dependent Ba/F3 cells, primary screen, JAK2V617F inhibitor project, cell-based, Ba/F3 EpoR-JAK2V617F, luminescence; ATP luminescence; inhibition, % at 5.6 µM; actives 1.1% (n = 220,000);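 active = inhibition above the campaign mean plus 3 SD over all tested compounds, cut at about 24% in these data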;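 note: cytokine-independent growth of Ba/F3 cells driven by EpoR plus mutant JAK2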
# L major viab – Leishmania major promastigote growth inhibition, primary screen; inhibition, % at 10 µM; Leishmania major promastigotes, resazurin fluorescence viability; actives 9% (n = 200,000); in the data active = inhibition above about 50%;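 note: promastigotes grown with compound for 44 hours at 28 °C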
# BaF3 parental – parental Ba/F3 cell viability inhibition, counter-screen for JAK2V617F inhibitor project, murine pro-B, CellTiter-Glo luminescence. actives 1.1% (n = 220,000). CellTiter-Glo ATP luminescence. inhibition, % at 5.6 µM. AID 1486, 2009;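 active = inhibition above a per-campaign cutoff, the mean inhibition of all tested compounds plus 3 SD, cut at about 27% in these data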
# Hits are given with their value; . = inactive; / = no result given. Most compounds without a hit are left out; they make up all but 9.6% or so of the library.
SMILES,b-catenin transl,APP 5UTR inh,MT stabilizer,Ba/F3 V617F tox,L major viab,BaF3 parental
Cc1nn(Cc2ccc(Cl)cc2Cl)c(C)c1NC(=O)c1sc2ccccc2c1Cl,.,.,.,.,.,.
COC(=O)Nc1ccc2c(c1)ncn2C1CCCCC1,.,.,.,.,.,.
Cc1ccc(S(=O)(=O)N(CC(=O)N2CCCCC2)c2cccc(C)c2)cc1,.,.,.,.,.,.
COC(=O)c1ccc(CSc2nc3c(cnn3-c3ccc(C)cc3)c(=O)[nH]2)o1,.,.,.,.,.,.
Cc1ccc(S(=O)(=O)N(C(=O)c2ccco2)c2cc3sc(=O)oc3c3ccccc23)cc1,.,.,.,.,98,.
CCOc1cc(/C=N/NC(=O)CN2CCCCC2)ccc1OCc1ccc(Cl)cc1,.,.,.,.,99,.
COc1ccc2nc(SCC(=O)N3CCN(c4ccccc4F)CC3)c(C#N)cc2c1,/,.,.,.,.,.
Cc1cc(Cl)ccc1OCCCC(=O)OCC(N)=O,.,.,.,.,.,.
COc1ccccc1NC(=O)/C(=C/c1cccc([N+](=O)[O-])c1)c1ccccc1,.,.,.,.,89.3,.
c1ccc(C2Oc3ccccc3C3CC(c4cccs4)=NN32)cc1 (centres undefined),.,.,.,.,.,.
CCOC(=O)C1=C(C)NC(C)=C(C(=O)OCC)C1c1ccc([N+](=O)[O-])s1,.,/,/,.,/,.
O=C(NCC(c1cccnc1)N1CCOCC1)NC1CCCCC1 (centres undefined),.,.,.,.,.,.
CCc1ccc(N(C(=O)CCC(=O)Nc2cc(C)on2)C(C(=O)NC2CCCC2)c2ccco2)cc1 (centres undefined),.,.,.,.,95.5,.
COC(=O)c1ccc(CNC(=O)COC(=O)c2cc(Cl)nc(Cl)c2)cc1,.,.,.,.,.,.
Cc1ccc(S(=O)(=O)c2c(C)nn(-c3ccccc3)c2OC(=O)c2ccco2)cc1,.,.,.,.,.,.
COc1ccc(C2(C#N)CCC(=O)N2c2ccccc2)cc1 (centres undefined),.,/,/,.,/,.
CC[N+](CC)(CC)C/C=C/CN1CCCCC1,.,.,.,.,58,.
Cc1nn(CC(=O)OCC(=O)Nc2ccccc2[N+](=O)[O-])c(C)c1[N+](=O)[O-],/,.,.,.,65,.
CC(C)(O)C#Cc1ccc(CN2CCCC(CO)(Cc3cccc(Cl)c3)C2)cc1 (centres undefined),.,.,.,.,97,.
OCC1CCCN(C2CCN(Cc3nc(Cc4cccc(C(F)(F)F)c4)no3)CC2)C1 (centres undefined),.,.,.,.,89,.
CC(C)CC(=O)NS(=O)(=O)c1ccc(NS(C)(=O)=O)cc1,.,.,.,.,.,.
O=C(NCCCN1CCOCC1)c1sc2cc([N+](=O)[O-])ccc2c1Cl,.,.,.,.,86,.
O=C(Nc1ccccc1Br)c1ccccc1-c1ccccc1,58,.,15,.,.,.
O=C1NC(=S)N/C1=C\c1ccc(N2CCOCC2)cc1,.,.,.,.,.,.
COc1ccc(-c2nnc(NC(=O)c3ccc(S(=O)(=O)N4CCCc5ccccc54)cc3)o2)cc1,.,.,.,.,99,.
SMILES,b-catenin transl,APP 5UTR inh,MT stabilizer,Ba/F3 V617F tox,L major viab,BaF3 parental
CCOC(=O)c1c(C)[nH]c(C)c1C(=O)COC(=O)/C=C/c1cccc(C(F)(F)F)c1,/,.,.,.,59,.
CCOC(=O)c1nc(Nc2cc(C)cc(C)c2)c2ccccc2n1,.,.,.,.,52,.
COc1ccc(NC(C#N)c2ccc(OC)cc2)cc1 (centres undefined),.,.,.,.,91,.
O=C(/C=C/c1ccco1)Oc1cc(Br)cc(/C=N/NC(=O)c2ccccc2O)c1,.,64,.,.,99,.
O=C(CC1CS(=O)(=O)CC1CC(=O)Nc1ccc2c(c1)OCCO2)Nc1ccc2c(c1)OCCO2 (centres undefined),.,.,.,.,.,.
Cc1ccccc1C(=O)N1CCN(c2ccc([N+](=O)[O-])c(NCc3cccnc3)c2)CC1,.,.,.,.,.,.
Fc1ccc(OCCCCCCN2CCCC2)cc1,.,.,.,.,95.1,.
Cc1ccc(-c2nnc(SCC(=O)N/N=C/c3ccc(C)s3)n2-c2ccc(C)cc2)cc1,.,.,.,.,.,.
Cc1cccc(C(=O)NNC(=O)c2ccccc2)c1,.,.,.,.,.,.
CCOCCCNC(=O)c1ccc2c(=O)n(Cc3ccc(OC)cc3)c(=O)[nH]c2c1,.,.,.,.,.,.
Cc1cc(Cl)ccc1OCC(=O)N(Cc1ccco1)C1CCS(=O)(=O)C1 (centres undefined),.,/,/,.,/,.
C/C(N)=C(/C#N)C(=O)COC(=O)c1cc(S(=O)(=O)N2CCCCC2)ccc1C,.,.,.,.,71,.
CC1CCCN(c2ccc(C(=O)NCc3ccco3)cc2[N+](=O)[O-])C1 (centres undefined),/,.,.,.,73,.
Nc1ccc(O)cc1C(=O)OCC(=O)c1ccc(C2CCCCC2)cc1,.,48.9,.,71.3,59.6,29.5
CCOC(=O)c1c(CN2CCN(C)CC2)n(C)c2cc(Br)c(OC)cc12,.,.,.,.,100.3,.
C/C(=N\Nc1nc(Cl)c(Cl)cc1Cl)c1ccc(S(=O)(=O)NCc2ccco2)cc1,/,.,.,.,99.5,.
Cc1ccc(C(=O)OCCn2cc(C#N)c(=O)[nH]c2=O)cc1,.,.,.,.,.,.
CCCCCC/C(=N/O)c1ccccn1,.,.,.,.,91,.
COc1ccc(CCNc2nc(N3CCCCC3)nc(N3CCCCC3)n2)cc1OC,.,.,.,.,95,.
Cc1cc(C)c(S(=O)(=O)Nc2ccc3c(c2)CCC3)c(C)c1,.,.,14,.,91,.
Cc1ccc(N2CCN(/N=C/c3c(C)nn(-c4ccccc4)c3Cl)CC2)cc1,/,.,.,.,89,.
CSc1nc(C)cc(C)c1S(=O)(=O)c1ccccc1C,/,.,.,.,.,.
Cn1c(O)c(/C=N/Nc2ccccc2)c(=O)n(C)c1=O,.,.,.,.,86,.
CC(NC(=O)C1CCCN1C(=O)OCc1ccccc1)c1ccccc1 (centres undefined),/,.,.,.,.,.
O=C(COC(=O)C1CC1)Nc1ccc2c(c1)OCO2,.,.,.,.,.,.
